# From PubChem BioAssay
# UPR CHOP act: activators of apoptotic arm of unfolded protein response (CHOP); AID 449763; 330,000 tested, 0.34% active; CHO-CHOP luciferase reporter, UPR activation, luminescence; percent of tunicamycin response over DMSO baseline; activation, % at 10 µM;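 active means at 10 µM dose, activation of 40% or more, normalized to positive control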;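 further: 100% = tunicamycin at 10 µg/mL and 0% = DMSO alone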
#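 Assay system: CHO-CHOP cells, stable luciferase reporter of PERK-eIF2a-CHOP signalling / Buffer or medium: F12 plus 10% serum / Compound dosing: one dose, 10 µM in 0.5% DMSO / Times: 6 h compound treatment, 37 °C / Technique: luciferase luminescence / Read-out: % reporter activation, DMSO baseline versus tunicamycin full activation / Benchmarks: tunicamycin and DMSO controls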
# hiPSC survival: increases survival of single human iPS cells | hiPSC single-cell survival, ATPlite luminescence; 100% = ROCK inhibitor wells, 0% = DMSO | survival enhancement, % at 20 µM | 360,000 tested, 0.044% active; in the data active means survival enhancement above about 18%;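 further: cells exposed to compounds for 16 hours before the ATP read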
# CHOP inhibitor: blocks CHOP induction under ER stress | CHO-K1 CHOP-promoter luciferase, tunicamycin-induced, 15-18 h | inhibition, % at 10 µM | 220,000 tested, 3.8% active | AID 2732;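 active means compounds that reduced the stress-induced luciferase reporter signal by more than about 70% of percent inhibition, limit read from the data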;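 further: 0% = tunicamycin plus vehicle and 100% = wells without tunicamycin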
# XBP1 UPR activ: activators of adaptive arm of unfolded protein response (XBP1). CHO-XBP1 luciferase reporter, IRE1-XBP1 UPR activation, luminescence; percent of tunicamycin response, DMSO as zero. activation, % at 20 µM. 330,000 tested, 0.33% active. AID 463104;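 active means versus positive control, 20 µM dose yields 30% or more activation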;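 further: 100% = tunicamycin at 10 µg/mL and 0% = DMSO only wells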
#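 Assay system: CHO-XBP1 luciferase reporter cells; Schedule: 6 h treatment, 37 °C; Detection: glow luminescence from Steady-Glo reagent; Benchmarks: high control tunicamycin 10 µg/mL final, low control DMSO vehicle only.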
# Cardio protect: modulators protecting cardiomyocytes from myocardial damage; H9c2 cardiomyocytes, H2O2 injury protection, ATPLite, 2 h; protection from H2O2 cell death, % at 20 µM; 360,000 tested, 0.63% active; AID 588492;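 active means compounds giving at least 50% protection of heart cells from peroxide-induced death in the single-dose screen, raw or plate-pattern-corrected value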;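 further: 0% = DMSO wells with peroxide and 100% = DMSO wells without peroxide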
# Numbers without * were called inactive; . = no result shown. This is one part of a sample in which hits are shown more often than they occur.
SMILES,UPR CHOP act,hiPSC survival,CHOP inhibitor,XBP1 UPR activ,Cardio protect
O=c1c2cc(Cl)ccc2nc(-c2ccc(Cl)c(Cl)c2)n1O,2,0,102*,10,2
CCOC(=O)c1c(NC(=S)N2CCN(C)CC2)sc2c1CCN(C(=O)OCC)C2,7,-1,-4,2,13
O=C(CSc1nc2ccccc2c(=O)[nH]1)Nc1ccc(C(=O)O)cc1,-2,0,2,0,6
CC1(c2nnnn2Cc2ccccc2)CCC(=O)N1Cc1cccs1 (stereo not given),.,0,.,.,.
COc1ccccc1-c1nnc(NC(=O)c2ccc(S(=O)(=O)N(C)CC3CCCO3)cc2)o1 (stereo not given),0,0,.,-5,13
COc1cccc(-c2cnc3c(NC=O)cc(-c4cccc(NC(C)=O)c4)cn23)c1,.,1,.,.,64*
COc1ccc(Br)cc1/C=N/NC(=O)c1cc(Br)ccc1O,-1,.,35,0,.
O=C(Nc1ccc(N2CCOCC2)cc1)c1ccc(Br)o1,1,-1,.,-8,-17
CN(C)S(=O)(=O)c1cccc(-n2sc3ccccc3c2=O)c1,4,-3,93*,-3,-2
O=C(/C=C/NNC(=O)c1ccccc1)c1ccc(Br)cc1,2,-1,14,2,59*
CCC(=O)NC(c1ccccc1Cl)c1c(O)ccc2ccccc12 (stereo not given),-1,0,20,-4,3
Cc1ccc2[nH]c(C)c(CCNC(=O)c3cc4cc([N+](=O)[O-])ccc4oc3=O)c2c1,-3,2,89*,4,4
CCOc1ccc(CCNC(=O)COC(=O)COc2ccc(C#N)cc2)cc1OCC,1,0,.,3,0
O=C(Cc1cccs1)Nc1nc2c(ccc3ccccc32)s1,1,1,81*,-2,-12
O=C(Nc1ccncc1)C1COc2ccccc2O1 (stereo not given),-1,3,-6,-2,-7
COc1ccc(OC)c(NC(=O)c2sc3ncnc(N4CCN(c5ccccn5)CC4)c3c2C)c1,4,1,.,6,86*
O=C(COC(=O)C12CC3CC(CC(C3)C1)C2)Nc1ccc(OC(F)F)cc1,-2,-2,94*,4,-22
CN=c1scc(-c2ccccc2F)n1/N=C/c1ccc[nH]1,-9,-6,98*,-10,-20
CC1CCCCN1S(=O)(=O)c1ccc(C(=O)Nc2nnc(-c3ccccc3Cl)o2)cc1 (stereo not given),13,-1,77*,1,31
c1ccc2nc(-c3nccs3)ccc2c1,8,1,-5,3,-12
O=C(/C=C/c1ccccc1)NC(=S)Nc1ccc2c3c(cccc13)CC2,-2,0,75*,-6,-6
CCOc1ccc(N/C=C/C(=O)c2ccccc2)c([N+](=O)[O-])c1,-7,-3,87*,-3,-30
Cc1cc(NC(=O)CCl)n(-c2nc3ccccc3s2)n1,11,-4,77*,3,1
CCOC(=O)C1CCN(S(=O)(=O)c2ccc3[nH]c(=O)oc3c2)CC1,-1,1,78*,3,2
CCCCCCCC(=O)N/N=C/c1ccncc1,1,-1,1,-1,-8
COc1ccc(/C=C2\SC(=O)N(CC(=O)NCCC(C)C)C2=O)cc1OC,1,3,2,-4,-5
